According to ChEMBL document CHEMBL5150073, “Photocaged DNA-Binding Photosensitizer Enables Photocontrol of Nuclear Entry for Dual-Targeted Photodynamic Therapy” (J Med Chem, 2022):
Activity calls are given as the source filed them. The rule behind the calls is not given here.

Key:
A549 = experiment: Selectivity index, ratio of CC50 for photocytotoxicity against human […] cells irradiated with 480 nm 2.3 J/cm^2 light to CC50 for photocytotoxicity against human A549 cells irradiated with 480 nm 2.3 J/cm^2 light and 8 J/cm^2 UV irradiation; type: functional
In short: (§1)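 Cells (MCF7, A549, HeLa) incubated 1 h with compound (BB probes 0–32 μM, Br-DAPI 0–64 μM) and washed once. Light arms: 480 nm (15 min, 2.3 J cm⁻²) with or without UV (5 min, 8.0 J cm⁻²), or UV only; dark controls unilluminated. Cells kept overnight in growth medium, then MTT read 24 h post-treatment. CC50 taken relative to untreated cells. n = 3.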

MCF7 [1] = experiment: Induction of ROS production in human MCF7 cells assessed as increase in green fluorescence signal at 3 uM irradiated with 480 nm 2.3 J/cm^2 light for 15 mins with 16 J 780 nm 2P laser light for 10 seconds by DCFH2-DA probe based analysis; type: functional, cell-based
In short: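 MCF7 cells given compound at 3 μM and DCFH2DA (10 μM). Uncaged by 480 nm illumination (15 min, 2.3 J cm⁻²). DCF fluorescence imaged before and after 780 nm two-photon laser exposure (10 s, 16 J).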

[2] = Photorelease ability in PBS at pH 7.4 assessed as 3-bromo-2-(4-carbamimidoylphenyl)-1H-indole-6-carboxamidine release by measuring change in emission spectra at 1 uM incubated in presence of CT-DNA and irradiated with 3.1 J/cm^2 mercury lamp light for 20 mins; type: functional
[3] = Selectivity index, ratio of CC50 for photocytotoxicity against human MCF7 cells irradiated with 480 nm 2.3 J/cm^2 light to CC50 for photocytotoxicity against human MCF7 cells irradiated with 480 nm 2.3 J/cm^2 light and 8 J/cm^2 UV irradiation; type: functional; in short: as §1
MCF7 [4] = experiment: (§2) Photocytotoxicity against human MCF7 cells assessed as cell death by measuring increase in green fluorescence incubated for 1 hr followed by washout and irradiated with 480 nm 2.3 J/cm^2 light for 15 mins with 48 J 780 nm 2P laser light for 30 seconds and further incubated for 2 hrs by cell viability imaging kit based assay; type: functional; conditions: dose 0-8 µM, DDE = dose-dependent effect
In short: (§3)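 MCF7 cells given compound at 4 μM. Illuminated with 480 nm light (15 min, 2.3 J cm⁻²) plus 780 nm two-photon laser (30 s, 48 J). Stained 2 h later with a live/dead imaging kit: green dead-cell stain (EGFP filter), blue total-cell stain (DAPI filter). n = 3.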

DNA = experiment: Induction of DNA (unknown origin) damage in PBS at pH 7.4 assessed as double strand breaks by measuring production of small DNA fragments at 10 uM irradiated with 480 nm 2.3 J/cm^2 light for 15 mins with 8 J/cm^2 UV irradiation for 5 mins by ethidium bromide staining based agarose gel electrophoresis; type: nucleic-acid assay; conditions: time 20.0 min
In short: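 Plasmid dsDNA (70 ng pCMV-PARP1-3xFlag-WT, 7146 bp) in PBS pH 7.4 with compound at 10 μM. Illumination: 480 nm for 15 min (2.3 J cm⁻²), then UV 365 nm lamp for 5 min (8.0 J cm⁻²). Samples denatured, run on 1% agarose gel with ethidium bromide. n = 2.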

[5] = Drug localization in mitochondria of human MCF7 cells assessed as increase in bright green fluorescence of wintergreen excitation at 2 uM incubated for 1 hr in dark by Mitotracker green dye based analysis; type: ADME; conditions: mcf7, 1 h
MCF7 [6] = experiment: Photocytotoxicity against human MCF7 cells assessed as reduction in cell viability incubated for 1 hr followed by washout and irradiation with 480 nm 2.3 J/cm^2 light for 15 mins and measured after 24 hrs by MTT assay; type: functional; conditions: MCF7, light or radiation study; in short: as §1
[7] = Induction of ROS production in PBS at pH 7.4 at 1 uM irradiated with 480 nm 2.3 J/cm^2 light for 15 mins with 2-photon irradiation by DCFH2-DA probe based analysis; type: functional
[8] = Drug uptake in human MCF7 cells cultured as […] spheroids assessed as increase in green fluorescence in nuclear background at 10 uM incubated overnight under dark condition by DAPI filter based fluorescence analysis; type: ADME, cell-based; conditions: mcf7, 10 µM
MCF7 [9] = experiment: as §2, with “fluorescence at 4 uM” for “fluorescence”, “seconds” for “seconds and further incubated for 2 hrs”; type: functional; in short: as §3
[10] = Aqueous stability of the compound in PBS at pH 7.4 assessed as hydrolysis of carbamate to release 3-bromo-2-(4-carbamimidoylphenyl)-1H-indole-6-carboxamidine at 0.8 uM incubated for 3 hrs by fluorescence based analysis; type: physicochemical; conditions: buffer, pH 7.4, 3 h
MCF7 [11] = experiment: Photocytotoxicity against human MCF7 cells cultured as 3D spheroids assessed as fold reduction in diameter of tumor spheroid size at 10 uM incubated for 1 hr followed by washout and irradiation with 480 nm 2.3 J/cm^2 light for 15 mins with 8 J/cm^2 UV irradiation for 5 mins and incubated overnight by cell viability imaging kit based assay
MCF7 [12] = experiment: Induction of DNA damage in human MCF7 cells assessed as double strand breaks by measuring pink foci formation in nucleus at 3 uM incubated for 2 hrs followed by irradiation with 480 nm 2.3 J/cm^2 light for 15 mins with 8 J/cm^2 UV irradiation for 5 mins by gammaH2A.X antibody/Alexa 488/DAPI staining based fluorescence analysis; type: functional, cell-based
In short: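 MCF7 cells treated with compound at 3 μM, then illuminated with 480 nm (15 min, 2.3 J cm⁻²) plus UV (5 min, 8.0 J cm⁻²), or with UV alone. Left 2 h, fixed, stained with Alexa 488-tagged γH2AX antibody and DAPI counterstain. Nuclear foci imaged.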

[13] = Selectivity index, ratio of CC50 for photocytotoxicity against human HeLa cells irradiated with 480 nm 2.3 J/cm^2 light to CC50 for photocytotoxicity against human HeLa cells irradiated with 480 nm 2.3 J/cm^2 light and 8 J/cm^2 UV irradiation; type: functional; in short: as §1
MCF7 [14] = experiment: Photocytotoxicity against human MCF7 cells cultured as […] spheroids assessed as fold reduction in diameter of tumor spheroid size at 10 uM incubated for 1 hr followed by washout and irradiation with 480 nm 2.3 J/cm^2 light for 15 mins with 8 J/cm^2 UV irradiation for 5 mins and incubated overnight by cell viability imaging kit based assay; type: functional
In short: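 MCF7 spheroids (~300 μm) grown in ultralow-attachment plates. Compound added to medium at 10 μM final for 1 h, then illuminated: 480 nm (15 min, 2.3 J cm⁻²), 480 nm plus UV (5 min, 8.0 J cm⁻²), or UV only. After overnight incubation, stained with a live/dead imaging kit; dead-cell green mean intensity and spheroid diameter assessed.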

[15] = Stability of compound in human MCF7 cells assessed as esterase-mediated 3-bromo-2-(4-carbamimidoylphenyl)-1H-indole-6-carboxamidine release by measuring cyan fluorescence at 2 uM incubated for 1 hr followed by compound washout and further incubated for 1 hr on heated microscopic stage by DAPI filter based fluorescence analysis; type: ADME, cell-based; conditions: mcf7, 1 h
In short: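 Cells incubated with compound (2 μM) for 1 h, washed once with PBS, then kept a further 1 h in the dark on a heated microscope stage. Nuclear cyan fluorescence imaged with the DAPI filter set at 0 h and 2 h time points.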

Drug uptake [5]: Active
Drug uptake [8]: Active
Stability [10]: Stable
Stability [15]: Stable
Structure (SMILES): CC1=CC(C)=[N+]2C1=C(COC(=O)/N=C(\N)c1ccc3c(Br)c(-c4ccc(C(=N)N)cc4)[nH]c3c1)c1c(C)cc(C)n1[B-]2(C)C
Ratio (A549): 17
Activity (MCF7 [1]): Active
Drug metabolism [2]: Metabolite detected
Ratio [3]: 8.5
Activity (MCF7 [4]): Dde
Activity (DNA): Active
CC50 (MCF7 [6]): 4 µM
Activity [7]: Active
Activity (MCF7 [9]): Active
Activity (MCF7 [11]): Active
Activity (MCF7 [12]): Active
Ratio [13]: 2.2
fold change (FC) (MCF7 [14]): 5
